We go through one molecule from ChEMBL document CHEMBL1133421, “Novel peptidomimetic hematoregulatory compounds” (2000).

In this experiment the test system is Murine stromal cell line. The experiment in a line: In vitro ability to induce a hematopoietic synergistic factor from a murine stromal cell line at 0.10 ug/mL; Not Detected. It is filed as functional, cell-based. Conditions: Mus musculus. The gist of the method: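 Murine stromal cell line C6.4 exposed to test compounds at 0.10, 1.0 and 10.0 µg/mL. Stromal supernatants then assayed for induced hematopoietic synergistic factor (HSF) activity in a murine bone marrow CFU-GM colony assay. Reference peptide included in every assay at 1.0 µg/mL as positive control.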

For `O=C(CCNC(=O)[C@H](CO)NC(=O)c1ccc[nH]1)Nc1ccc(NC(=O)CCNC(=O)[C@H](CO)NC(=O)c2ccc[nH]2)cc1`, the HSF release entry is “Not detected”.
